# Measurements taken from ChEMBL document CHEMBL1166013, “Pharmacophore and structure-activity relationships of integrase inhibition within a dual inhibitor scaffold of HIV reverse transcriptase and integrase” (Bioorg Med Chem, 2010).
# Activity calls are given as the source filed them. No cut-off for these calls is given here.
# Columns and labels:
# [1] = tested on: Human immunodeficiency virus 1; assay: Antiviral activity against HIV1 3B infected in human CEM-SS cells assessed as reduction in virus-induced cytopathic effect at 10 uM after 6 days by MTS assay; type: functional
# [2] = target: Human immunodeficiency virus type 1 reverse transcriptase (Human immunodeficiency virus 1) (UniProt Q72547); assay: Inhibition of HIV 3B reverse transcriptase at 100 uM using [3H]TTP as a tracer by scintillation counting
# In short: (§1)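 Resin-bound poly(A) template in scintillation format incubated with compound and [3H]-TTP tracer; reaction started by adding RT enzyme, run 3 h at 37 °C, quenched with stop buffer; incorporated [3H]-TTP counted 1 min per sample on a beta counter.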
# [3] = target: Human immunodeficiency virus type 1 integrase (Human immunodeficiency virus 1, UniProt Q7ZJM1); assay: Inhibition of HIV 3B integrase strand transfer activity
# In short: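 IN expressed in E. coli BL21(DE3) by IPTG induction. 600 nM IN in HEPES pH 7.5, 10 mM MnCl2, 1 mM DTT, 10% glycerol, BSA, Brij-35 preincubated 10 min at room temperature with inhibitor or DMSO; 50 nM annealed 5'-biotin/3'-cy5 duplex DNA added, 2 h 37 °C. Product captured on streptavidin plate, washed, eluted with formamide, fluorescence read.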
# [4] = target: Human immunodeficiency virus type 1 reverse transcriptase (Human immunodeficiency virus 1) (UniProt Q72547); assay: Inhibition of HIV 3B reverse transcriptase at 10 uM using [3H]TTP as a tracer by scintillation counting; in short: as §1
# [5] = target: Human immunodeficiency virus type 1 reverse transcriptase (Human immunodeficiency virus 1, UniProt Q72547); assay: Inhibition of HIV 3B reverse transcriptase using [3H]TTP as a tracer by scintillation counting
# [6] = tested on: Human immunodeficiency virus 1; assay: Antiviral activity against HIV1 3B infected in human CEM-SS cells assessed as inhibition of virus-induced cytopathic effect after 6 days by MTS assay; type: functional, organism-based; settings: Human immunodeficiency virus 1, 3B, 144 h
# In short: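 CEM-SS cells mixed with pre-titered HIV-1 IIIB (virus control wells lose 70–95% viability) in presence of compound, incubated 6 days; cytoprotection read by MTS or XTT dye reduction. Plates held cell, virus, compound toxicity and colorimetric controls; AZT positive control. EC50 = concentration inhibiting virus replication by 50%.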
# [7] = Therapeutic index, ratio of TC50 for human CEM-SS cells to EC50 for HIV1 3B; type: cell-based; settings: read-out: TI
# In short: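 TI calculated as TC50/EC50 from the 6-day CEM-SS cytoprotection assay (HIV-1 IIIB; MTS or XTT dye reduction) and matching compound-only toxicity wells.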
# [8] = Cytotoxicity against human CEM-SS cells after 6 days by MTS assay; type: cell-based; settings: read-out: TC50
# Chain of Human immunodeficiency virus type 1 integrase (Q7ZJM1 whole entry): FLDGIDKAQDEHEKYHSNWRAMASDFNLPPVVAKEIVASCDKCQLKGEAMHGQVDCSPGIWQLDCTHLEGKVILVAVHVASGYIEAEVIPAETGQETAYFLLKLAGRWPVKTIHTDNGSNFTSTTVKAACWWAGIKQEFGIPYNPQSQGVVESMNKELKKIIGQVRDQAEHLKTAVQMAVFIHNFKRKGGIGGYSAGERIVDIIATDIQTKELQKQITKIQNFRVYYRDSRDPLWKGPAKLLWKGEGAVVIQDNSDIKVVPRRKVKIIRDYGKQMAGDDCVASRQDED
inhibition [2],IC50 [3],inhibition [4],IC50 [5],Structure (SMILES),Activity [1],EC50 [6],selectivity ratio [7],CC50 at 144 h [8]
–,16 µM,–,0.71 µM,CCc1c(Cc2ccccc2)n(COCc2ccc(Cc3cccc(C(=O)/C=C(\O)C(=O)O)c3)cc2)c(=O)[nH]c1=O,–,0.56 µM,56,32 µM
0%,8 µM,0%,–,CC(C)c1c(Cc2ccccc2)[nH]c(=O)n(CCc2ccc(C(=O)/C=C(\O)C(=O)O)cc2)c1=O,28%,–,–,–
0%,37 µM,0%,–,CC(C)c1c(Cc2ccccc2)[nH]c(=O)n(CCCCc2ccc(C(=O)/C=C(\O)C(=O)O)cc2)c1=O,0%,–,–,–
–,22 µM,–,0.1 µM,Cc1cc(C)cc(Cc2c(C(C)C)c(=O)[nH]c(=O)n2COCc2ccc(Cc3cccc(C(=O)/C=C(\O)C(=O)O)c3)cc2)c1,–,0.17 µM,560,96 µM
100%,7.4 µM,100%,–,CC(C)c1c(Cc2ccccc2)n(COCCc2ccc(C(=O)/C=C(\O)C(=O)O)cc2)c(=O)[nH]c1=O,100%,–,–,–
–,11 µM,–,0.16 µM,CC(C)c1c(Cc2ccccc2)n(COCc2ccc(Cc3cccc(C(=O)/C=C(\O)C(=O)O)c3)cc2)c(=O)[nH]c1=O,–,0.46 µM,> 220,> 100 µM
0%,12 µM,0%,–,CC(C)c1c(Cc2ccccc2)[nH]c(=O)n(CCCc2ccc(C(=O)/C=C(\O)C(=O)O)cc2)c1=O,0.6%,–,–,–

# Second part, the compound before the results:
Structure (SMILES),inhibition [2],IC50 [3],inhibition [4],IC50 [5],Activity [1],EC50 [6],selectivity ratio [7],CC50 at 144 h [8]
CCc1c(Cc2ccccc2)nc(SCc2ccc(Cc3cccc(C(=O)/C=C(\O)C(=O)O)c3)cc2)[nH]c1=O,0%,> 100 µM,0%,–,inactive,–,–,–
CC(C)c1c(Cc2ccccc2)[nH]c(=O)n(CCCCCCc2ccc(C(=O)/C=C(\O)C(=O)O)cc2)c1=O,0%,> 100 µM,0%,–,9%,–,–,–
CC(C)c1c(Cc2ccccc2)n(COCCCc2ccc(C(=O)/C=C(\O)C(=O)O)cc2)c(=O)[nH]c1=O,100%,8.2 µM,100%,–,91%,–,–,–
CCc1c(Cc2cc(C)cc(C)c2)n(COCc2ccc(Cc3cccc(C(=O)/C=C(\O)C(=O)O)c3)cc2)c(=O)[nH]c1=O,–,14 µM,–,0.028 µM,–,0.014 µM,> 710,> 100 µM
CCc1c(Cc2ccccc2)nc(SCc2ccc(C(=O)/C=C(\O)C(=O)O)cc2)[nH]c1=O,0%,> 100 µM,0%,–,inactive,–,–,–
